Assay results pooled from the literature.
Target: Myotonin-protein kinase (DMPK, Homo sapiens, UniProt Q09013)
Residues used in one study (Q09013 1-629): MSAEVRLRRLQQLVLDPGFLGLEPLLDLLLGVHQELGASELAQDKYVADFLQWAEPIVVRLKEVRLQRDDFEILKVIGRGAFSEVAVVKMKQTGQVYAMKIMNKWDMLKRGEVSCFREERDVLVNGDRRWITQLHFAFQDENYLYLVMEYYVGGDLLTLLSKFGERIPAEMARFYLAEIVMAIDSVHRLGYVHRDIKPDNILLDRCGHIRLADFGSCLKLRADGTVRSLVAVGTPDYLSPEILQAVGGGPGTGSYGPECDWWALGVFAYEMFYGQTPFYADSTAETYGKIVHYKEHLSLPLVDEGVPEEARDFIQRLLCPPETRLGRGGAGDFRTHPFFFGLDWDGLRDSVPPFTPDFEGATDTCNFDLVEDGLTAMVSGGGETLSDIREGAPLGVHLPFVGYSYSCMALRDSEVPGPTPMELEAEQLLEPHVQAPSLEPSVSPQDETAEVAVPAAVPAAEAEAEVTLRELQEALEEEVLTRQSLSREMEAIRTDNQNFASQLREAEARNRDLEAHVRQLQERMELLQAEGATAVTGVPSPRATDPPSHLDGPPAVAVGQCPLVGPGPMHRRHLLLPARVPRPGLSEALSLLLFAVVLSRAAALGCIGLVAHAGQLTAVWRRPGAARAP

C=CC(=O)N1CCC([C@@H]2CCNc3c(C(N)=O)c(-c4ccc(Oc5ccccc5)cc4)nn32)CC1  inhibition (enzyme activity; inhibitor; 1 µM): 10%
Cc1ccc(NC(=O)c2ccnc(C(F)(F)F)c2)cc1-c1cc(OCCO)nc(N2CCOCC2)c1  remaining binding (binding; competition with immobilised ligand; 1 µM): 100%
CCCCC(=O)Nc1ccc(-c2ccc3ncn(CCC)c(=O)c3c2)cn1  remaining binding (binding; competition with immobilised ligand; 0.5 µM): 83%
COc1ccc2[nH]c3c4[nH]c5ccc(OC)cc5c4c4c(c3c2c1)C(=O)NC4=O  remaining binding (binding; competition with immobilised ligand; 1 µM): 56%
COc1ccc2oc(-c3ccc4nc(N)oc4c3)c/c(=N\c3ccccc3NC(=O)CCN)c2c1  remaining binding (binding; 1 µM): 102%
C=CC(=O)N1CCC[C@@H](n2nc(-c3ccc(Oc4ccccc4)cc3)c3c(N)ncnc32)C1  inhibition (enzyme activity; inhibitor; 1 µM): 1%
C1=C/COCc2cc(ccc2OCCN2CCCC2)Nc2nccc(n2)-c2cccc(c2)COC/1  remaining binding (binding; 0.1 µM): 100%
CC(C)S(=O)(=O)c1ccc2nccc(Nc3ccc4sc(C5CCCC5)nc4c3)c2c1  activity vs control (enzyme activity; inhibitor; 1 µM): 80%
